Measured values: ChEMBL document CHEMBL3132745, “Synthesis and Antimicrobial Activities of His(2-aryl)-Arg and Trp-His(2-aryl) Classes of Dipeptidomimetics” (Medchemcomm, 2014)
Activity calls are given as the source filed them. Residues, ends and D or L forms follow the SMILES beside them. *: point of attachment. Boc = CC(C)(C)OC(=O)*; NHBn = c1ccc(CN*)cc1

Legend:
LLC-PK1 = assay: Cytotoxicity against pig LLC-PK1 cells assessed as cell viability after 48 hrs by neutral red uptake assay; format: cell-based, Sus scrofa; settings: llc-pk1, 48 h
Method in brief: (§1)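 Neutral red uptake assay on human cancer lines (SK-MEL, KB, BT-549, SK-OV-3) and noncancerous mammalian cells (VERO, LLC-PK1). Highest tested concentration was 10 µg/mL.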

SK-OV-3 = assay: Cytotoxicity against human SKOV3 cells assessed as cell viability after 48 hrs by neutral red uptake assay; format: cell-based; settings: sk-ov-3, 48 h; method in brief: as §1
Cryptococcus neoformans = assay: Antifungal activity against Cryptococcus neoformans ATCC 90113 assessed as growth inhibition after 70-74 hrs by CLSI method; format: functional, organism-based
Vero = assay: Cytotoxicity against african green monkey Vero cells assessed as cell viability after 48 hrs by neutral red uptake assay; format: cell-based; settings: chlorocebus sabaeus; method in brief: as §1
BT-549 = assay: Cytotoxicity against human BT549 cells assessed as cell viability after 48 hrs by neutral red uptake assay; format: cell-based; settings: bt-549, 48 h; method in brief: as §1
Pichia kudriavzevii = assay: Antifungal activity against Candida krusei assessed as growth inhibition; format: functional, organism-based
Aspergillus fumigatus = assay: Antifungal activity against Aspergillus fumigatus assessed as growth inhibition; format: functional, organism-based
Candida albicans = assay: Antifungal activity against Candida albicans assessed as growth inhibition; format: functional, organism-based
Escherichia coli = assay: Antibacterial activity against Escherichia coli ATCC 35218 assessed as growth inhibition after 16-20 hrs by CLSI method; format: functional, organism-based
SK-MEL = assay: Cytotoxicity against human SK-MEL cells assessed as cell viability after 48 hrs by neutral red uptake assay; format: cell-based; method in brief: as §1
Nakaseomyces glabratus = assay: Antifungal activity against Candida glabrata assessed as growth inhibition; format: functional, organism-based
KB = assay: Cytotoxicity against human KB cells assessed as cell viability after 48 hrs by neutral red uptake assay; format: cell-based; method in brief: as §1
[1] = Cryptococcus neoformans, ATCC 90113, read-out: IC50
[2] = Cryptococcus neoformans, ATCC 90113

COC(=O)[C@H](Cc1c[nH]c(-c2ccc(OC)cc2)n1)NC(=O)[C@@H](N)Cc1c[nH]c2ccccc12
Not Active: IC50 (Cryptococcus neoformans)
> 10 µg/mL: Activity (LLC-PK1) | Activity (SK-OV-3) | Activity (Vero) | Activity (BT-549) | Activity (SK-MEL) | Activity (KB)
inactive: MFC (Cryptococcus neoformans) | MIC (Cryptococcus neoformans) | growth inhibition (GI) (Pichia kudriavzevii) | growth inhibition (GI) (Aspergillus fumigatus) | growth inhibition (GI) (Candida albicans) | growth inhibition (GI) (Escherichia coli) | growth inhibition (GI) (Nakaseomyces glabratus)

COC(=O)[C@H](Cc1c[nH]c(-c2ccc(C)cc2)n1)NC(=O)[C@@H](N)Cc1c[nH]c2ccccc12
11.9 µg/mL: IC50 (Cryptococcus neoformans; [1])
> 10 µg/mL: Activity (LLC-PK1) | Activity (SK-OV-3) | Activity (Vero) | Activity (BT-549) | Activity (SK-MEL) | Activity (KB)
inactive: MFC (Cryptococcus neoformans) | MIC (Cryptococcus neoformans) | growth inhibition (GI) (Pichia kudriavzevii) | growth inhibition (GI) (Aspergillus fumigatus) | growth inhibition (GI) (Candida albicans) | growth inhibition (GI) (Escherichia coli) | growth inhibition (GI) (Nakaseomyces glabratus)

COC(=O)[C@H](Cc1c[nH]c(-c2cccc3ccccc23)n1)NC(=O)[C@@H](N)Cc1c[nH]c2ccccc12
17.3 µg/mL: IC50 (Cryptococcus neoformans; [1])
inactive: MFC (Cryptococcus neoformans) | MIC (Cryptococcus neoformans) | growth inhibition (GI) (Pichia kudriavzevii) | growth inhibition (GI) (Aspergillus fumigatus) | growth inhibition (GI) (Candida albicans) | growth inhibition (GI) (Escherichia coli) | growth inhibition (GI) (Nakaseomyces glabratus)
> 10 µg/mL: Activity (LLC-PK1) | Activity (SK-OV-3) | Activity (Vero) | Activity (BT-549) | Activity (SK-MEL) | Activity (KB)

COC(=O)[C@H](Cc1c[nH]c(-c2ccc(C)cc2)n1)NC(=O)[C@H](Cc1c[nH]c2ccccc12)NC(=O)OC(C)(C)C
> 10 µg/mL: Activity (LLC-PK1) | Activity (SK-OV-3) | Activity (Vero) | Activity (BT-549) | Activity (SK-MEL) | Activity (KB)
Not Active: IC50 (Cryptococcus neoformans)
inactive: MFC (Cryptococcus neoformans) | MIC (Cryptococcus neoformans) | growth inhibition (GI) (Pichia kudriavzevii) | growth inhibition (GI) (Aspergillus fumigatus) | growth inhibition (GI) (Candida albicans) | growth inhibition (GI) (Escherichia coli) | growth inhibition (GI) (Nakaseomyces glabratus)

CC(C)(C)OC(=O)N[C@@H](Cc1c[nH]c2ccccc12)C(=O)N[C@@H](Cc1c[nH]c(-c2ccc(-c3ccccc3)cc2)n1)C(=O)NCc1ccccc1
> 10 µg/mL: Activity (LLC-PK1) | Activity (SK-OV-3) | Activity (Vero) | Activity (BT-549) | Activity (SK-MEL) | Activity (KB)
Not Active: IC50 (Cryptococcus neoformans)
inactive: MFC (Cryptococcus neoformans) | MIC (Cryptococcus neoformans) | growth inhibition (GI) (Pichia kudriavzevii) | growth inhibition (GI) (Aspergillus fumigatus) | growth inhibition (GI) (Candida albicans) | growth inhibition (GI) (Escherichia coli) | growth inhibition (GI) (Nakaseomyces glabratus)

N[C@@H](Cc1c[nH]c2ccccc12)C(=O)N[C@@H](Cc1c[nH]c(-c2cccc3ccccc23)n1)C(=O)NCc1ccccc1
Not Active: IC50 (Cryptococcus neoformans)
inactive: MFC (Cryptococcus neoformans) | MIC (Cryptococcus neoformans) | growth inhibition (GI) (Pichia kudriavzevii) | growth inhibition (GI) (Aspergillus fumigatus) | growth inhibition (GI) (Candida albicans) | growth inhibition (GI) (Escherichia coli) | growth inhibition (GI) (Nakaseomyces glabratus)
> 10 µg/mL: Activity (LLC-PK1) | Activity (SK-OV-3) | Activity (Vero) | Activity (BT-549) | Activity (SK-MEL) | Activity (KB)

N[C@@H](Cc1c[nH]c2ccccc12)C(=O)N[C@@H](Cc1c[nH]cn1)C(=O)NCc1ccccc1 (H-Trp-His-NHBn)
> 10 µg/mL: Activity (LLC-PK1) | Activity (SK-OV-3) | Activity (Vero) | Activity (BT-549) | Activity (SK-MEL) | Activity (KB)
inactive: MFC (Cryptococcus neoformans) | MIC (Cryptococcus neoformans) | growth inhibition (GI) (Pichia kudriavzevii) | growth inhibition (GI) (Aspergillus fumigatus) | growth inhibition (GI) (Candida albicans) | growth inhibition (GI) (Escherichia coli) | growth inhibition (GI) (Nakaseomyces glabratus)
Not Active: IC50 (Cryptococcus neoformans)

COc1ccc(-c2nc(C[C@H](N)C(=O)N[C@@H](CCCNC(=N)N)C(=O)NCc3ccccc3)c[nH]2)cc1
inactive: MFC (Cryptococcus neoformans) | MIC (Cryptococcus neoformans) | growth inhibition (GI) (Pichia kudriavzevii) | growth inhibition (GI) (Aspergillus fumigatus) | growth inhibition (GI) (Candida albicans) | growth inhibition (GI) (Escherichia coli) | growth inhibition (GI) (Nakaseomyces glabratus)
> 10 µg/mL: Activity (LLC-PK1) | Activity (SK-OV-3) | Activity (Vero) | Activity (BT-549) | Activity (SK-MEL) | Activity (KB)
Not Active: IC50 (Cryptococcus neoformans)

COC(=O)[C@H](CCCNC(=N)N)NC(=O)[C@H](Cc1c[nH]cn1)NC(=O)OC(C)(C)C (Boc-His-Arg-OMe)
inactive: MFC (Cryptococcus neoformans) | MIC (Cryptococcus neoformans) | growth inhibition (GI) (Pichia kudriavzevii) | growth inhibition (GI) (Aspergillus fumigatus) | growth inhibition (GI) (Candida albicans) | growth inhibition (GI) (Escherichia coli) | growth inhibition (GI) (Nakaseomyces glabratus)
> 10 µg/mL: Activity (LLC-PK1) | Activity (SK-OV-3) | Activity (Vero) | Activity (BT-549) | Activity (SK-MEL) | Activity (KB)
Not Active: IC50 (Cryptococcus neoformans)

COC(=O)[C@H](CCCNC(=N)N)NC(=O)[C@H](Cc1c[nH]c(-c2ccc(C(C)(C)C)cc2)n1)NC(=O)OC(C)(C)C
> 10 µg/mL: Activity (LLC-PK1) | Activity (SK-OV-3) | Activity (Vero) | Activity (BT-549) | Activity (SK-MEL) | Activity (KB)
inactive: MFC (Cryptococcus neoformans) | MIC (Cryptococcus neoformans) | growth inhibition (GI) (Pichia kudriavzevii) | growth inhibition (GI) (Aspergillus fumigatus) | growth inhibition (GI) (Candida albicans) | growth inhibition (GI) (Escherichia coli) | growth inhibition (GI) (Nakaseomyces glabratus)
Not Active: IC50 (Cryptococcus neoformans)

COC(=O)[C@H](CCCNC(=N)N)NC(=O)[C@@H](N)Cc1c[nH]c(-c2ccccc2)n1
> 10 µg/mL: Activity (LLC-PK1) | Activity (SK-OV-3) | Activity (Vero) | Activity (BT-549) | Activity (SK-MEL) | Activity (KB)
10.6 µg/mL: IC50 (Cryptococcus neoformans; [1])
inactive: MFC (Cryptococcus neoformans) | MIC (Cryptococcus neoformans) | growth inhibition (GI) (Pichia kudriavzevii) | growth inhibition (GI) (Aspergillus fumigatus) | growth inhibition (GI) (Candida albicans) | growth inhibition (GI) (Escherichia coli) | growth inhibition (GI) (Nakaseomyces glabratus)

COC(=O)[C@H](Cc1c[nH]cn1)NC(=O)[C@@H](N)Cc1c[nH]c2ccccc12 (H-Trp-His-OMe)
inactive: MFC (Cryptococcus neoformans) | MIC (Cryptococcus neoformans) | growth inhibition (GI) (Pichia kudriavzevii) | growth inhibition (GI) (Aspergillus fumigatus) | growth inhibition (GI) (Candida albicans) | growth inhibition (GI) (Escherichia coli) | growth inhibition (GI) (Nakaseomyces glabratus)
Not Active: IC50 (Cryptococcus neoformans)
> 10 µg/mL: Activity (LLC-PK1) | Activity (SK-OV-3) | Activity (Vero) | Activity (BT-549) | Activity (SK-MEL) | Activity (KB)

COC(=O)[C@H](Cc1c[nH]c(-c2ccc(C(C)(C)C)cc2)n1)NC(=O)[C@@H](N)Cc1c[nH]c2ccccc12
> 10 µg/mL: Activity (LLC-PK1) | Activity (SK-OV-3) | Activity (Vero) | Activity (BT-549) | Activity (SK-MEL) | Activity (KB)
18.8 µg/mL: IC50 (Cryptococcus neoformans; [1])
inactive: MFC (Cryptococcus neoformans) | MIC (Cryptococcus neoformans) | growth inhibition (GI) (Pichia kudriavzevii) | growth inhibition (GI) (Aspergillus fumigatus) | growth inhibition (GI) (Candida albicans) | growth inhibition (GI) (Escherichia coli) | growth inhibition (GI) (Nakaseomyces glabratus)

CC(C)(C)OC(=O)N[C@@H](Cc1c[nH]c2ccccc12)C(=O)N[C@@H](Cc1c[nH]c(-c2cccc3ccccc23)n1)C(=O)NCc1ccccc1
> 10 µg/mL: Activity (LLC-PK1) | Activity (SK-OV-3) | Activity (Vero) | Activity (BT-549) | Activity (SK-MEL) | Activity (KB)
Not Active: IC50 (Cryptococcus neoformans)
inactive: MFC (Cryptococcus neoformans) | MIC (Cryptococcus neoformans) | growth inhibition (GI) (Pichia kudriavzevii) | growth inhibition (GI) (Aspergillus fumigatus) | growth inhibition (GI) (Candida albicans) | growth inhibition (GI) (Escherichia coli) | growth inhibition (GI) (Nakaseomyces glabratus)

C[C@@H]1[C@H](O)[C@@H](C)/C=C/C=C/C=C/C=C/C=C/C=C/C=C/[C@H](O[C@@H]2O[C@H](C)[C@@H](O)[C@H](N)[C@@H]2O)C[C@@H]2O[C@](O)(C[C@@H](O)C[C@@H](O)[C@H](O)CC[C@@H](O)C[C@@H](O)CC(=O)O[C@H]1C)C[C@H](O)[C@H]2C(=O)O [AMPHOTERICIN B]
1.25 µg/mL: MFC (Cryptococcus neoformans; [2]) | MIC (Cryptococcus neoformans; [2])
0.69 µg/mL: IC50 (Cryptococcus neoformans; [1])
